Test results taken from publication PMC12480952 (Nature Communications, 2025).

Test system: FLAG-tagged, full-length WT BCL-2
Assay: Streptavidin pull-down from HEK 293T lysate, FLAG-BCL-2 WT, anti-FLAG western
Assay type: binding, human
Details: biotinylated BAD SAHB 4.2 1 μM, 300 μg lysate, overnight 4 °C
Procedure, shortened: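 HEK 293T cells (DMEM, 10% FBS, penicillin/streptomycin, 2 mM glutamine; mycoplasma-free) were transfected at 70% confluence with 3 μg of plasmid encoding N-FLAG full-length BCL-2 (aa 1–239) and lysed after 24 h in CHAPS buffer. Lysate (300 μg) took 1 μM biotinylated test peptide ± competitor (0.1, 1.0, 10 μM), overnight, 4 °C. Streptavidin agarose capture followed (2 h, room temperature), then PBS and 1% NP-40 washes, LDS elution and anti-FLAG western; three independent repeats.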

Question: For CC1(C)CCC(CN2CCN(c3ccc(C(=O)NS(=O)(=O)c4ccc(NCC5CCOCC5)c([N+](=O)[O-])c4)c(Oc4cnc5[nH]ccc5c4)c3)CC2)=C(c2ccc(Cl)cc2)C1 [venetoclax], which “displacement of biotin-BAD SAHB 4.2 from FLAG-BCL-2 WT” value (venetoclax 1 μM) is on record?
Answer: Its value is “near complete dissociation”.

Question: What about the “displacement of biotin-BAD SAHB 4.2 from FLAG-BCL-2 WT” value (venetoclax 10 μM) of the same compound?
Answer: The value was “complete dissociation”.
